Data as given in ChEMBL document CHEMBL1151307, “Effects of tannins from Geum japonicum on the catalytic activity of thrombin and factor Xa of blood coagulation cascade” (J Nat Prod, 1998).
pIC50, pKi: −log10 of the molar value. The source made the active and inactive calls.

Experiments:
Plasma [1] = assay: Anticoagulant activity in rabbit plasma assessed as prothrombin time at 2 mM after 2 mins; format: functional, Oryctolagus cuniculus
In short: (§1)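 Rabbit plasma was preincubated 2 min at 37 °C with compound dissolved in 0.05 M Tris buffer plus Tris/0.1 M NaCl, pH 7.5. Clotting was triggered with thromboplastin-calcium reagent and read on a fibrometer. Clotting time is in seconds, mean ± SD (n = 3-5), with Student's t-test against control. A cut-off of >300 s was scored as no clotting.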

Plasma [2] = assay: Anticoagulant activity in rabbit plasma assessed as thrombin time at 2 mM after 2 mins; format: functional, Oryctolagus cuniculus
In short: (§2)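 Rabbit plasma, 0.05 M Tris buffer and compound in Tris were preincubated for 2 min at 37 °C. Clotting was started with bovine thrombin (3-4 NIH units/mL) and timed on a fibrometer. Clotting time is in seconds, mean ± SD (n = 3-5), with Student's t-test against control. Clotting beyond 300 s was scored as no clotting.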

Plasma [3] = assay: Anticoagulant activity in rabbit plasma assessed as activated partial thromboplastin time at 2 mM after 2 mins; format: functional, Oryctolagus cuniculus
In short: (§3)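 Rabbit plasma with test compound in 0.05 M Tris buffer was incubated with APTT reagent for 2 min at 37 °C. Clotting was started with 25 mM CaCl2 and timed on a fibrometer. Clotting time is in seconds, mean ± SD (n = 3-5), compared with control by Student's t-test. Clotting beyond 300 s was scored as no clotting.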

Prothrombin [4] = target: T1, Prothrombin (Bos taurus, UniProt P00735); assay: Inhibition of bovine thrombin-catalyzed hydrolysis of S-2238
In short: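 Bovine plasma thrombin (0.19 NIH units/mL solution) in 0.05 M Tris with 0.1 M NaCl (pH 7.5) was preincubated with compound for 2 min at 37 °C. S-2238 was added as a 0.66 mM solution to start the reaction. p-Nitroaniline release was followed at 405 nm over 5 min and expressed as % inhibition. IC50 is the concentration that inhibits 50% of initial activity. Mean of three experiments.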

Prothrombin [5] = target: T1, Prothrombin; assay: Inhibition of bovine thrombin-catalyzed hydrolysis of fibrinogen
In short: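 Compound at various concentrations was preincubated with thrombin (0.05 NIH units/mL solution) for 3 min at 37 °C. The reaction was started with fibrinogen (2 mg/mL solution). Clot turbidity was read at 405 nm for 5 min and velocities were taken as mOD/min. IC50 is the concentration that inhibits 50% of initial activity. Mean of three experiments.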

Prothrombin (Bos taurus) [6] = target: Prothrombin (Bos taurus) (UniProt P00735); assay: Inhibition of bovine thrombin at 200 uM by Lineweaver-Burke plot analysis
In short: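 Bovine plasma thrombin at a fixed 0.19 NIH units/mL was tested in 0.05 M Tris with 0.1 M NaCl (pH 7.5) at 37 °C, with S-2238 at 0.6 to 1.7 mM. Compound and enzyme were preincubated for under 2 min before substrate was added. Initial rates were plotted as Lineweaver-Burk plots and fitted by linear regression to give the inhibition type and Ki. Mean of three.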

Plasma [7] = assay: Anticoagulant activity in rabbit plasma assessed as prothrombin time at 0.5 mM after 2 mins; format: functional, Oryctolagus cuniculus; in short: as §1
Plasma [8] = assay: Anticoagulant activity in rabbit plasma assessed as thrombin time at 0.5 mM after 2 mins; format: functional, Oryctolagus cuniculus; in short: as §2
Plasma [9] = assay: Anticoagulant activity in rabbit plasma assessed as activated partial thromboplastin time at 0.5 mM after 2 mins; format: functional, Oryctolagus cuniculus; in short: as §3
Plasma [10] = assay: Anticoagulant activity in rabbit plasma assessed as prothrombin time at 0.1 mM after 2 mins; format: functional, Oryctolagus cuniculus; details: in the assay text read “1 mM” for “0.1 mM”; in short: as §1
Plasma [11] = assay: Anticoagulant activity in rabbit plasma assessed as thrombin time at 0.1 mM after 2 mins; format: functional, Oryctolagus cuniculus; details: in the assay text read “1 mM” for “0.1 mM”; in short: as §2
Plasma [12] = assay: Anticoagulant activity in rabbit plasma assessed as activated partial thromboplastin time at 0.1 mM after 2 mins; format: functional, Oryctolagus cuniculus; details: in the assay text read “1 mM” for “0.1 mM”; in short: as §3
Prothrombin [13] = target: T1, Prothrombin; assay: Inhibition of bovine thrombin by Lineweaver-Burke plot analysis
In short: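 Bovine plasma thrombin (0.19 NIH units/mL) was run in 0.05 M Tris/0.1 M NaCl, pH 7.5, at 37 °C. It was preincubated with compound for under 2 min, and the reaction was started with S-2238 at 0.6-1.7 mM. Initial rates were taken as p-nitroaniline release at 405 nm. Inhibition type and Ki came from linear-regression Lineweaver-Burk plots.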

Coagulation factor X [14] = target: T2, Coagulation factor X (Homo sapiens, UniProt P00742); assay: Inhibition of human factor 10a
In short: (§4)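 Compound and 0.20 mM S-2222 were mixed in 0.05 M Tris/0.1 M NaCl, pH 8.3. Reaction was started with factor Xa (50 ng/mL) and 4-nitroanilide release was read at 405 nm over 5 min at 37 °C. IC50 is the concentration giving 50% inhibition of initial activity, mean ± SD of three experiments. Ki was determined with S-2222 at 0.04-0.20 mM.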

Coagulation factor X [15] = target: T2, Coagulation factor X; assay: Inhibition of human factor 10a-catalyzed hydrolysis of S-2222; in short: as §4
Prothrombin (Bos taurus) [16] = target: Prothrombin (Bos taurus) (UniProt P00735); assay: Inhibition of bovine thrombin upto 100 uM
In short: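 Bovine plasma thrombin (0.19 NIH units/mL) in Tris/0.1 M NaCl, pH 7.5, was preincubated 2 min at 37 °C with compound in 0.1% DMSO, which also served as vehicle control. Reaction was started with S-2238 (0.66 mM, as added) and read as the rise in A405 over 5 min. Results are percent inhibition of thrombin activity.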

Plasma [17] = assay: Anticoagulant activity in rabbit plasma assessed as prothrombin time at 0.25 mM after 2 mins; format: functional, Oryctolagus cuniculus
In short: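 PT: 0.05 M Tris/0.1 M NaCl (pH 7.5), compound in Tris and rabbit plasma incubated 2 min at 37 °C. Clotting started with thromboplastin-calcium reagent and timed on a fibrometer. Values are the mean of three determinations (mean ± SD, n = 3-5). Clotting >300 s was taken as no clotting.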

Plasma [18] = assay: Anticoagulant activity in rabbit plasma assessed as thrombin time at 0.25 mM after 2 mins; format: functional, Oryctolagus cuniculus
In short: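 TT: rabbit plasma, 0.05 M Tris and compound in Tris preincubated 2 min, then bovine thrombin (3-4 NIH units/mL) added. Clotting was timed on a fibrometer at 37 °C. Values are the mean of three determinations (mean ± SD, n = 3-5), with >300 s taken as no clotting.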

Plasma [19] = assay: Anticoagulant activity in rabbit plasma assessed as activated partial thromboplastin time at 0.25 mM after 2 mins; format: functional, Oryctolagus cuniculus
In short: (§5)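 APTT: rabbit plasma with compound (dissolved in 0.05 M Tris buffer) and APTT reagent preincubated 2 min, then clotting started with 25 mM CaCl2. Clotting time was read on a fibrometer at 37 °C. Values are the mean of three separate determinations (mean ± SD, n = 3-5), with clotting >300 s recorded as no clotting.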

Plasma [20] = assay: Anticoagulant activity in rabbit plasma assessed as prothrombin time at 0.75 mM after 2 mins; format: functional, Oryctolagus cuniculus; in short: as §1
Plasma [21] = assay: Anticoagulant activity in rabbit plasma assessed as thrombin time at 0.75 mM after 2 mins; format: functional, Oryctolagus cuniculus; in short: as §2
Plasma [22] = assay: Anticoagulant activity in rabbit plasma assessed as activated partial thromboplastin time at 0.75 mM after 2 mins; format: functional, Oryctolagus cuniculus; in short: as §3
[23] = Toxicity in po dosed mouse; format: organism-based; details: in vivo
[24] = Toxicity in po dosed rat; format: organism-based; details: in vivo
Plasma [25] = assay: Anticoagulant activity in rabbit plasma assessed as prothrombin time at 0.45 mM after 2 mins; format: functional, Oryctolagus cuniculus
In short: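 Rabbit plasma incubated 2 min at 37 °C with compound in 0.05 M Tris buffer plus 0.05 M Tris/0.1 M NaCl (pH 7.5); clotting started with thromboplastin-calcium reagent and timed on a fibrometer at 37 °C; clotting time in seconds, cut-off >300 s; average of three separate determinations (mean ± SD, n = 3-5).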

Plasma [26] = assay: Anticoagulant activity in rabbit plasma assessed as activated partial thromboplastin time at 0.47 mM after 2 mins; format: functional, Oryctolagus cuniculus; in short: as §5

T2 sequence (P00742 41-179 limits assumed): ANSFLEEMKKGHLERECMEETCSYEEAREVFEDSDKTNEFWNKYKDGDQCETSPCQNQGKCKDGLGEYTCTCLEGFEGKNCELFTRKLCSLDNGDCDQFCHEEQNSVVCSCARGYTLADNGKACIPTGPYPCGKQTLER
T2 sequence (P00742 235-488 limits assumed): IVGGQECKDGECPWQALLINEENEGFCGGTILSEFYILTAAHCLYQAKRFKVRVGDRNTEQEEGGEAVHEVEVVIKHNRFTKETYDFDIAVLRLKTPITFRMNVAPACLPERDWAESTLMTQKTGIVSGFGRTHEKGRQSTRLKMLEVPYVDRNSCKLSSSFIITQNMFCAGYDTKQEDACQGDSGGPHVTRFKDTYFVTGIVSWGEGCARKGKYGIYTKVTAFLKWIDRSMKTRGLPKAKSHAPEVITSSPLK

pIC50 (Prothrombin [4])	pIC50 (Prothrombin [5])	pKi (Prothrombin [13])	pKi (Coagulation factor X [14])	pIC50 (Coagulation factor X [15])	Activity (Prothrombin (Bos taurus) [16])	Structure (SMILES)	PT (Plasma [7])	TT (Plasma [8])	APTT (Plasma [9])	PT (Plasma [10])	TT (Plasma [11])	APTT (Plasma [12])	further results
< 3.70	< 3.70					O=C1O[C@H]2[C@H](O)[C@@H](CO)OC(O)[C@@H]2OC(=O)c2cc(O)c(O)c(O)c2-c2c1cc(O)c(O)c2O (stereo not given in full)							PT (Plasma [1]): 10 s; TT (Plasma [2]): 9.43 s; APTT (Plasma [3]): 39.9 s; Activity (Prothrombin (Bos taurus) [6]): inactive
< 3.70	< 3.70					O=C(OC[C@H]1OC(O)[C@H](OC(=O)c2cc(O)c(O)c(O)c2)[C@@H](O)[C@@H]1O)c1cc(O)c(O)c(O)c1 (stereo not given in full)							PT (Plasma [1]): 11.1 s; TT (Plasma [2]): 10.7 s; APTT (Plasma [3]): 40.8 s; Activity (Prothrombin (Bos taurus) [6]): inactive
6.72	7.59	6.08	6.16	6.55		O=C1OC[C@@H](O)[C@H]([C@@H]2OC(=O)c3cc(O)c(O)c(O)c3-c3c(O)c(O)c(O)c4c3C(=O)O[C@H]2[C@H]4O)OC(=O)c2cc(O)c(O)c(O)c2-c2c1cc(O)c(O)c2O	13.9 s	16.2 s	31.6 s	>300 s	>300 s	>300 s	
					inactive	COc1cc(C(=O)OC[C@H]2O[C@@H](OC(=O)c3cc(OC)c(OC)c(OC)c3)[C@H](OC(=O)c3cc(OC)c(OC)c(OC)c3)[C@@H](OC(=O)c3cc(OC)c(OC)c(OC)c3)[C@@H]2OC(=O)c2cc(OC)c(OC)c(OC)c2)cc(OC)c1OC							
					inactive	COc1cc2c(c(OC)c1OC)-c1c(cc(OC)c(OC)c1OC)C(=O)O[C@H]1[C@@H]3OC(=O)c4cc(OC)c(OC)c(OC)c4-c4c(cc(OC)c(OC)c4OC)C(=O)O[C@H]3C(OC)O[C@@H]1COC2=O (stereo not given in full)							
					inactive	O=C(OC[C@H]1O[C@@H](OC(=O)c2ccccc2)[C@H](OC(=O)c2ccccc2)[C@@H](OC(=O)c2ccccc2)[C@@H]1OC(=O)c1ccccc1)c1ccccc1							
6.55	7.23	6.01	6.35	6.14		O=C1OC[C@@H](O)[C@H]([C@@H]2OC(=O)c3cc(O)c(O)c(O)c3-c3c(O)c(O)c(O)c4c3C(=O)O[C@H]2[C@@H]4O)OC(=O)c2cc(O)c(O)c(O)c2-c2c1cc(O)c(O)c2O [CASUARIIN]	13.6 s	12.3 s	72.3 s	>300 s	>300 s	>300 s	
7.15	7.85	6.38	6.36	6.68		O=C(OC1O[C@@H]2COC(=O)c3cc(O)c(O)c(O)c3-c3c(cc(O)c(O)c3O)C(=O)O[C@H]2[C@H](OC(=O)c2cc(O)c(O)c(O)c2)[C@H]1OC(=O)c1cc(O)c(O)c(O)c1)c1cc(O)c(O)c(O)c1 (stereo not given in full) [TELLIMAGRANDIN II]	11.9 s	18.7 s	45.7 s	>300 s	>300 s	>300 s	

Structure (SMILES)	pIC50 (Prothrombin [4])	pIC50 (Prothrombin [5])	pKi (Prothrombin [13])	pKi (Coagulation factor X [14])	pIC50 (Coagulation factor X [15])	Activity (Prothrombin (Bos taurus) [16])	PT (Plasma [7])	TT (Plasma [8])	APTT (Plasma [9])	PT (Plasma [10])	TT (Plasma [11])	APTT (Plasma [12])	further results
O=C1OC[C@H]2OC(O)[C@@H]3OC(=O)c4cc(O)c(O)c(O)c4-c4c(cc(O)c(O)c4O)C(=O)O[C@H]3[C@@H]2OC(=O)c2cc(O)c(O)c(O)c2-c2c1cc(O)c(O)c2O (stereo not given in full) [PEDUNCULAGIN]	6.74	6.82	7.38	6.00	6.25		13.5 s	22.7 s	43.7 s	>300 s	>300 s	>300 s	PT (Plasma [17]): 10.2 s; TT (Plasma [18]): 12.6 s; APTT (Plasma [19]): 35.3 s; PT (Plasma [20]): 15.2 s; TT (Plasma [21]): 33.5 s; APTT (Plasma [22]): 60.2 s; LD50 [23]: > 100 mg/kg; LD50 [24]: > 100 mg/kg
O=C(OC[C@H]1O[C@@H](OC(=O)c2cc(O)c(O)c(O)c2)[C@H](OC(=O)c2cc(O)c(O)c(O)c2)[C@@H](OC(=O)c2cc(O)c(O)c(O)c2)[C@@H]1OC(=O)c1cc(O)c(O)c(O)c1)c1cc(O)c(O)c(O)c1 [PENTAGALLOYL GLUCOSE]	6.96	7.30	5.41	6.24	6.77		> 300 s	> 300 s	> 300 s				PT (Plasma [25]): >300 s; APTT (Plasma [26]): >300 s; PT (Plasma [17]): 13.9 s; TT (Plasma [18]): >300 s; APTT (Plasma [19]): 50.6 s
